# AHR act – activates the human aryl hydrocarbon receptor | 2.5% of 320,000 active | P35869 | AID 2796 | activation, % at 5 µM | AHR-responsive luciferase reporter cells, luminescence; in the data active = activation above about 47%;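 note: 0% = vehicle wells and 100% = reference agonist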
# A3G deaminase – blocks human APOBEC3G single-stranded DNA deamination; inhibition, % at 20 µM; AID 493012; 0.28% of 330,000 active; Q9HC16; recombinant A3G, ssDNA deamination FAM/TAMRA fluorescence;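 active = inhibition of at least 40% at 20 µM, with no more than 30% in the related APOBEC3A deaminase screen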;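 note: plate controls were DMSO wells with A3G for no effect and wells lacking A3G enzyme for full effect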
# UCH37 inh – human UCH37 deubiquitinating enzyme inhibition; Q9Y5K5; purified proteasome/UCH37, Ub-AMC cleavage fluorescence; inhibition, % (no concentration beside the values); 0.33% of 330,000 active; AID 588478;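 active = mean inhibition over replicate wells above about 20%, limit read from the data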;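 note: 0% = compound-free wells with enzyme and 100% = wells lacking proteasome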
#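 System: Proteasome-associated human UCH37 deubiquitinase; Input: 0.15 nM proteasome in added enzyme buffer; Also added: Ub-AMC substrate from 1 µM stock; Incubation: 30 min compound-proteasome preincubation then 25 min substrate reaction, room temperature; Detection: fluorescence, ex 355 nm, em 460 nm; Read-out: % inhibition of Ub-AMC cleavage fluorescence; Benchmarks: no-proteasome and no-compound wells.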
# Arrestin-AP2 inh – inhibitors of human beta-arrestin and AP2 interaction; 0.31% of 340,000 active; inhibition, % at 10 µM; FITC-arrestin peptide / GST-AP2 beads, flow cytometry; AP2 beta2 appendage carries R879A mutation; AID 504490;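 active = inhibition above a set limit, near 3 SD of compounds lacking own fluorescence, cut at about 54% in these data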;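 note: plate controls were DMSO wells for no effect and 5 µM unlabelled arrestin peptide for full effect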
#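 System: GST-AP2 R879A glutathione beads. Medium: PBS with 0.05% Tween 20 and 0.1% BSA. Also added: FITC-arrestin peptide, 50 nM. Incubation: 12 min plus 1 h, RT. Measured by: high-throughput flow cytometry of beads, ex 488, em 535 nm. Evaluation: percent drop in bead-associated FITC signal.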
# A3A deaminase – inhibitors of human APOBEC3A DNA deaminase | recombinant A3A, FAM/TAMRA ssDNA deamination fluorescence | inhibition, % at 20 µM | 0.41% of 330,000 active | AID 493011;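 active = at least 40% inhibition at 20 µM here, with at most 30% in a related deaminase screen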;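 note: plate controls were A3A with DMSO for no effect and wells lacking A3A enzyme for full effect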
# Target sequence (P31941 whole entry, looked up): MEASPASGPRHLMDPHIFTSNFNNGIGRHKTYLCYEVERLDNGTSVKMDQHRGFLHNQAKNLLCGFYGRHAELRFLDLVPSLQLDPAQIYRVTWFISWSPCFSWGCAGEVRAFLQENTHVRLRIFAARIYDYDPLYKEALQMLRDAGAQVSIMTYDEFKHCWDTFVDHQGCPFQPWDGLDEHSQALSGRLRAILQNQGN
# PolyA inh – yeast polyadenylation inhibition | S. cerevisiae SKY197-pL101 polyadenylation reporter, beta-gal luminescence; efflux-impaired pdr1/pdr3 knockout yeast; score 100 = 6 SD above DMSO | activity score, % at 12 µM | 0.02% of 300,000 active | AID 1875;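 active = lowest replicate activity score at least 50, where 100 means six control SD above control mean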;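 note: yeast exposed to compound for 9 h at 30 °C; higher score means more reporter readthrough which indicates perturbed polyadenylation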
# Starred values were filed as active, the others as inactive; i = inactive; / = no result given. Hits are enriched below; roughly 3.4% of the tested compounds scored in any of these assays.
SMILES,AHR act,A3G deaminase,UCH37 inh,Arrestin-AP2 inh,A3A deaminase,PolyA inh
S=c1[nH]nc(COc2ccccc2)n1N=Cc1ccncc1,/,/,4,/,/,/
COc1cc(C=NN=Cc2c[nH]c(=O)c(C#N)c2Nc2ccccc2)ccc1O,/,/,4,/,/,/
CCc1ccc2nc3nc(C)cc(C)c3c(N)c2c1,68*,5,i,12,9,-2
C=CCn1c(SCc2nc3sc(C(=O)O)c(C)c3c(=O)[nH]2)nnc1-c1ccccc1,1,-3,/,3,2,9
CN(C)CCN(C(=O)/C=C/c1cccs1)c1nc2c(F)cc(F)cc2s1,66*,-6,-24,-9,-3,5
CC(=O)OCC(=O)Nc1ccc(N=Nc2ccccc2)cc1,1,-10,10,8,-1,-32
CC(C)C(C(=O)O)N1C(=O)/C(=C/c2cccn2C)SC1=S (configuration not stated),0,/,25*,-5,/,/
O=C1C2C3C=CC(C3)C2C(=O)N1c1cccc(N2C(=O)C3C4C=CC(C4)C3C2=O)n1 (configuration not stated),1,-10,0,13,3,12
CCn1cc(Br)c(C(=O)NN)n1,50*,-4,1,-2,-2,6
c1ccc(-c2cc3ccccc3[nH]2)cc1,50*,-4,0,3,3,9
CN(C)C(=NO)c1c(Cl)cccc1Cl,/,/,3,/,/,/
Cc1ccc(NC(=S)N/N=C2\CC(C)(C)Oc3ccc(O)cc32)cc1,70*,-4,/,-1,-3,-11
Cc1ccc(C=NN2CCN(c3ccccn3)CC2)cc1,/,/,1,/,/,/
COc1cc(C=Nn2c(SC)nnc(C(C)(C)C)c2=O)ccc1O,/,/,35*,/,/,/
CS(=O)(=O)ON=C1CCCCC1c1ccc([N+](=O)[O-])cc1[N+](=O)[O-] (configuration not stated),/,/,3,/,/,/
Cn1cncc1C#Cc1c(-c2ccc(S(C)(=O)=O)cc2)sc2ccccc12,23,-4,-192,29,-4,/
COC(=O)c1c(C)oc2ccc(OC(=O)N3CCOCC3)cc12,29,4,1,-1,6,22
CCOC(=O)N/N=C\c1ccc(OC(=O)c2ccco2)cc1,2,-7,/,-16,-2,-3
CC(=O)c1cccc(NC(=O)Nc2cccnc2)c1,65*,-5,1,20,-2,-10
O=C/C(=C\Nc1ccc(Cl)cn1)c1nc2cc(Cl)ccc2o1,51*,-9,3,-1,-3,1
CN(C)c1ccc(-c2nnc(-c3ccccc3F)o2)cc1,63*,-7,-322,13,-7,-6
Cc1cccc(-c2nc3ccccc3c(=O)[nH]2)c1,68*,-8,0,-7,-2,14
Cc1ccc(NC(=O)c2ccc(F)cc2F)cc1NS(C)(=O)=O,61*,12,2,41,-2,11
CCOC(=O)c1ccc(NC2=CC(=O)C(=O)c3ccccc32)cc1,15,-4,5,-10,-3,-10
O=C(NN=Cc1ccc(Cl)cc1)C1=NOC2COC3(CCN(c4ccc([N+](=O)[O-])cc4)CC3)OCC12 (configuration not stated),/,/,8,/,/,/
SMILES,AHR act,A3G deaminase,UCH37 inh,Arrestin-AP2 inh,A3A deaminase,PolyA inh
O=C(NN=C1CCSC1)c1cccc([N+](=O)[O-])c1,/,/,1,/,/,/
COCCCN1C(=O)CSC1=NS(=O)(=O)c1ccccc1,/,/,1,/,/,/
Cn1c(=NNC(=O)c2cccc(OC(F)F)c2)sc2ccccc21,/,/,8,/,/,/
CC(C)NC(=O)CC(=O)N/N=C/c1ccc(Br)cc1,53*,3,/,18,1,13
Cn1c(C(=O)Nc2ccccc2)cc2sccc21,56*,-1,3,18,2,-12
Cc1[nH]c2ccccc2c1/C=N/NC(=O)c1cccc(F)c1,43,5,/,21,3,3
CN1C2=NCCN2C(=O)c2ccccc21,52*,-6,0,-10,-3,14
CC(=NNC(=O)CNC(=O)COc1cccc(C)c1)c1ccc(Cl)cc1,/,/,4,/,/,/
O=C(Nc1cccc(-c2cn3c(n2)SCC3)c1)c1ccc2c(c1)OCO2,50*,-4,4,10,1,-6
COc1cccc(NC(=O)c2cc([N+](=O)[O-])ccc2NC(=O)CNCC2CCCO2)c1 (configuration not stated),48*,-2,3,10,-1,-1
